Screens from PubChem.
Rows were chosen to be rich in hits. Some 1.4% of all compounds tested hit in one or more screens of this group.
Cardiac RTF inh – cardiac RTF calcium desensitization; P19429+P45379; IANBD-labeled cardiac RTF, Ca2+ fluorescence; inhibition, % at 7.15 µM; 0.12% of 340,000 active; AID 493244;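 active = inhibition above the mean inhibition of all tested compounds plus 3 SD, cut at about 17% in these data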;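 also: assay run at fixed EC70 calcium of 1.6 mM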
DDE Tn6 FP inh – inhibitors of Tn6 peptide binding to human fibrin DD(E); inhibition, % at 8.3 µM; Fibrin DD(E) TRITC-Tn6 fluorescence polarization displacement; 0.21% of 370,000 active;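 active = inhibition above a per-campaign cutoff: mean of compounds within control limits plus 3 SD, cut at about 15% in these data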
Target sequence (P02675 whole entry, looked up): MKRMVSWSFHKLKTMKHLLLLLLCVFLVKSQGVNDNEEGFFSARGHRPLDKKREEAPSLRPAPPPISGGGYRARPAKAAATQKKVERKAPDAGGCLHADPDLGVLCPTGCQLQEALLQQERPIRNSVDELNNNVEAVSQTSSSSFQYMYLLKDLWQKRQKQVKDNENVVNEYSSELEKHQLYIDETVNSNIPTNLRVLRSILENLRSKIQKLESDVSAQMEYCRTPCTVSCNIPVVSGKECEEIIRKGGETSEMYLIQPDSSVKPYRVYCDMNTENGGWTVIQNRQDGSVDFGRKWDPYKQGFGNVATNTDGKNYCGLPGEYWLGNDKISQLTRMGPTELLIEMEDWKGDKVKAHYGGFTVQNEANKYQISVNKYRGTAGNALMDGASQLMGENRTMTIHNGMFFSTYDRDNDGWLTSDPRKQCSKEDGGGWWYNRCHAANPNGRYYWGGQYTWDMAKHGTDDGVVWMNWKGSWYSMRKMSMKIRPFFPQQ
RTF Ca sens act – increases calcium sensitivity of human cardiac regulated thin filaments | IANBD-labeled TnC RTF fluorescence at EC20 calcium; 0% EC20 calcium, 100% full calcium | activation, % at 7.2 µM | 0.24% of 340,000 active | AID 493008;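 active = activation above the mean over all tested compounds plus 3 SD, cut at about 30% in these data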;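 also: rise in fluorescence read as greater calcium sensitivity of cardiac thin filaments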
CRFBP-R2 agonist – agonists of human CRF-binding protein/CRF-R2 receptor complex. AID 588473. 0.46% of 350,000 active. HEK293 CRF-R2/CRF-BP, calcium dye fluorescence (FLIPR); percent of saturating CRF peptide response. activation, % at 13.2 µM;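 active = activation of at least 50%, plus an integration ratio under a set limit after plate pattern correction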
Tn7 DDE FP – inhibitors of Tn7 peptide binding to human fibrin DD(E). FP displacement of FITC-Tn7 peptide from fibrin DD(E); 0% = median of compound wells per plate. 0.13% of 370,000 active. inhibition, % at 8.3 µM. P02675. AID 720508;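 active = inhibition above the mean of compounds falling within the control limits plus 3 SD of them, cut at about 14% in these data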
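Assay system: Human clot-derived fibrin DD(E) complex | Buffer or medium: Tris/NaCl/CaCl2 buffer, pH 7.8 | Repeats: One replicate per compound | Benchmarks: Aha-Tn7 high control | Measure: % inhibition scaled between sample-field median and high-control FP | Schedule: 10 min plus 3 h, room temperature | Signal: Fluorescence polarization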
CRFR2-BP antag – blocks CRF-induced signaling of the CRF-BP/CRF-R2 complex. 0.59% of 350,000 active. HEK293 CRF-R2/CRF-BP, CRF-induced calcium fluorescence. inhibition, % at 11.8 µM. AID 588475;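 active = inhibition of the ligand-induced calcium signal above about 50% at the single tested concentration, limit read from the data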
Tn6 DDE ctr – DD(E)-Tn6 binding inhibition, counter-screen | shares compounds with DDE Tn6 FP inh | Fibrin DD(E), TRITC-Tn6 fluorescence polarization displacement; 0% = median of compound wells, not DMSO | inhibition, % at 8.3 µM | 2% of 680 active;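 active = inhibition above the mean of test compounds lying between the control limits plus 3 SD of those, cut at about 14% in these data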
DDE Tn6 confirm – confirmation of inhibitors of Tn6 binding to human fibrin DD(E). FP displacement of TRITC-Tn6 peptide from DD(E); 0% = per-plate median of test wells. 10% of 680 active. inhibition, % at 8.3 µM. shares compounds with DDE Tn6 FP inh;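 active = inhibition above the mean of compounds lying within the control limits plus 3 SD, cut at about 16% in these data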
Hits are given with their value; n = inactive; x = no result given.

SMILES | Cardiac RTF inh | DDE Tn6 FP inh | RTF Ca sens act | CRFBP-R2 agonist | Tn7 DDE FP | CRFR2-BP antag | Tn6 DDE ctr | DDE Tn6 confirm
CC1(C(=O)O)CCCN(C(=O)c2ccc(F)cc2Cl)C1 (stereo not given) | x | n | x | x | n | x | x | x
CC(C)(N[C@@H](Cc1ccccc1)C(=O)NCCc1c[nH]c2ccccc12)C(=O)NC1CCCCC1 | x | n | x | x | n | x | x | x
Cc1nn(-c2ccccc2)c2sc(C(=O)NCc3ccc(F)cc3)cc12 | x | 32 | x | x | n | x | n | n
Cc1ccc(S(=O)(=O)N(C)C)cc1NC(=O)c1cccs1 | x | 17.3 | x | n | n | n | n | n
Cc1ccc(C(=O)Nc2nnc(-c3ccncc3)o2)cc1 | n | n | n | n | n | n | x | x
Cc1cccc(NC(=O)NCc2ccc3c(c2)cc(C)n3C)c1 | n | 46 | n | n | n | n | n | n
Cc1cccc(NC(=O)C2CCN(S(=O)(=O)c3ccc(Cl)cc3)CC2)n1 | n | 17 | n | n | n | n | n | n
CC(=O)c1ccc(OC(=O)c2ccc(-n3nc(C)cc3C)cc2)cc1 | n | n | n | n | n | n | x | x
COc1ccc(OC)c(NS(=O)(=O)c2ccc(NC(C)=O)cc2)c1 | n | 15.6 | n | n | n | n | n | n
C=CCNC(=S)N(C)[C@H]1C[C@H]2c3cc(-c4ccccc4C)ccc3CCN2C[C@H]1[C@H](C)O | x | n | x | x | n | x | x | x
CCOc1ccc(C(=O)Nc2cc(-c3nc4ccccc4[nH]3)ccc2Cl)cc1[N+](=O)[O-] | n | 25 | n | n | n | n | n | n
CN1C2=NC(c3ccccc3)CC(=O)N2/C(=C\c2ccccc2)C1c1ccccc1C(F)(F)F (stereo not given) | x | n | x | x | n | x | x | x
C/C(=C\C(=O)c1cccnc1)Nc1ccc(O)cc1 | n | 44 | n | n | n | n | n | n
C=CCN1C(=O)[C@@H](CC(=O)N2CCOCC2)[C@]2(C(=O)OCC)CCCCC/C=C/12 | x | n | x | x | n | x | x | x
CCCCCC(=O)Nc1ccc2oc(-c3cncc(Br)c3)nc2c1 | n | 16 | n | n | n | n | n | n
Cc1cc(NC(=O)COC(=O)c2ccc([N+](=O)[O-])cc2Cl)no1 | n | 98.2 | n | n | n | n | n | n
COc1cc2sc3ccc(-c4ccc(CN5CCOCC5)cc4)cc3c(=O)c2cc1OC | n | 18 | n | n | n | n | n | n
O=C(O)c1ccc(N=Nc2c(O)[nH]c3ccc(Br)cc23)cc1 | n | n | n | n | n | n | x | x
NC1=Nc2cccc3cccc1c23 | n | 37.9 | n | n | n | n | n | 45.8
CC1CCC(NC(=O)C2CCC(CNc3c(N4CCCCC4)c(=O)c3=O)CC2)CC1 (stereo not given) | n | 17 | n | n | n | n | n | n
CCOC(=O)CC[C@H]1CC[C@]2(CCCN(S(=O)(=O)c3ccccc3)C2)O1 | x | n | x | x | n | x | x | x
CCOC(=O)[C@@]12CCCC3=C1N(CCC3)C(=O)[C@H]2CC(=O)NCc1ccc(C)o1 | x | n | x | x | n | x | x | x
O=C(CSc1nnc(CNC(=O)c2ccco2)o1)NC1CCCC1 | n | 16 | n | n | n | n | n | n
CN(CC(=O)N1CCc2ccccc21)S(=O)(=O)c1cccs1 | n | 16.1 | n | n | n | n | n | n
COc1cccc(C2(c3cccc(OC)c3)CC2C(=O)Nc2ccc(F)cc2)c1 (stereo not given) | n | n | n | n | n | n | x | x
COC(=O)c1ccc2c(c1)SC1=C(CCCC1=O)N2 | n | 22 | n | n | n | n | n | 24
CC1=CN2C(=N)/C(=C/c3ccc([N+](=O)[O-])o3)C(=O)N=C2S1 | n | 20 | n | 56 | n | n | n | n
CC(C)c1cc(C(C)C)c(S(=O)(=O)N2CCC(c3cn4ccccc4n3)CC2)c(C(C)C)c1 | x | n | x | x | n | x | x | x
Cc1ccc(SCC(=O)N2CCN(c3ccccn3)CC2)cc1 | n | n | n | n | n | n | x | x
O=c1cc(O)c2ccc(O)cc2o1 | n | n | n | n | n | n | x | x
